# Source: PubChem BioAssay (The Scripps Research Institute Molecular Screening Center)
# This is a sample that favours compounds with a hit; in the whole collection about 0.29% have one here.
# PKA-R2B act = activators of PKA-R2B holoenzyme, primary screen, biochemical, fluorescence polarization, Cy5-IP20, human. activation, % at 11.4 µM. PKA-R2B holoenzyme dissociation; R2B truncated from residue 108, S112A mutant; 0% DMSO only, 100% 113 µM cGMP. 0.079% of 340,000 active. AID 504700, 2011;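 active means activation above a cutoff set at the mean over all compounds plus 3 SD, cut at about 18% in these data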;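 further: higher means more holoenzyme dissociation and a rise in polarization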
# Target sequence (P31323 whole entry, looked up, other chains not shown, the tested form may be a part): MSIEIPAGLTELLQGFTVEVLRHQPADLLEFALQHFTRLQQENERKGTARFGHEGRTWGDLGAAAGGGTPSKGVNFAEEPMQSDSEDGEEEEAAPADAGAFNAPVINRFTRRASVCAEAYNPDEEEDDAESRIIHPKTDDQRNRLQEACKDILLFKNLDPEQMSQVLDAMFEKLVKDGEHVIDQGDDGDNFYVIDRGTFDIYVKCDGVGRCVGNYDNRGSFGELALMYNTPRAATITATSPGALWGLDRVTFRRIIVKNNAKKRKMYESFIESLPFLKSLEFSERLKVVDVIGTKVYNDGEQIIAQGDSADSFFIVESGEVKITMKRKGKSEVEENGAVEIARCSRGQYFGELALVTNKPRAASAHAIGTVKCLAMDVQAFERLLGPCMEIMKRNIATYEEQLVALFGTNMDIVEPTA
# procasp7 counter = procaspase-7 activators, primary screen, counter-screen for procaspase-3 activator project, biochemical, absorbance, HTS, human; 0.093% of 330,000 active; recombinant procaspase-7, Ac-DEVD-pNA absorbance 405 nm; D23A/D198A/D206A triple mutant, cannot self-cleave; scale: DMSO 0, 5 µM enzyme 100; AID 463210, 2010; activation, % at 8.5 µM;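 active means percent activation above the screen-wide mean plus 3 SD, cut at about 25% in these data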
#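 System: Procaspase-7 triple mutant (PC-7 D3A); measure: % activation from two-timepoint absorbance difference, scaled to controls; times: 1 h compound preincubation, 2 h substrate cleavage, 25 °C; also added: Ac-DEVD-pNA substrate, 400 µM as added; measured by: Epi-absorbance of released pNA at 405 nm, two timepoints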
# proCasp3 act = activators of human procaspase-3 D3A mutant, primary screen, biochemical, absorbance, PC-3 D3A mutant, single concentration; 0.11% of 330,000 active; recombinant procaspase-3 D3A, Ac-DEVD-pNA absorbance 405 nm; activation, % at 8.5 µM; Caspase-3 (Homo sapiens), P42574; AID 463141, 2010;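 active means activation above the mean of all tested compounds plus 3 SD, cut at about 21% in these data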;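 further: 0% = DMSO alone and 100% = DMSO wells spiked with extra 5 µM PC-3 D3A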
#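 Evaluation: percent activation relative to control range; Material: Procaspase-3 D3A mutant, all three cleavage aspartates alanine; Compound: single dose, 8.5 µM nominal compound, 0.8% DMSO; Replication: one well per compound; Signal: absorbance at 405 nm, 0 and 120 min; Schedule: 1 h preincubation plus 2 h reaction at 25 °C.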
# PKA-R1A activ = activators of PKA-R1A holoenzyme, primary screen, biochemical, fluorescence polarization, Cy5-IP20, bovine R1A, mouse PKAc. cAMP-dependent protein kinase type I-alpha regulatory subunit (Bos taurus) + …. PKA-R1A dissociation; scaled: DMSO 0%, 113 µM cGMP 100%. activation, % at 11.4 µM. 0.083% of 340,000 active;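 active means percent activation above the mean of all tested compounds plus 3 SD, cut at about 19% in these data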;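 further: higher means more PKAc released from R1A so a rise in polarization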
# procasp7 triplic = procaspase-7 activators, counter-screen for procaspase-3 activator project, biochemical, absorbance, triplicate, human; activation, % at 8.5 µM; recombinant procaspase-7, Ac-DEVD-pNA absorbance; asp23/198/206-to-Ala mutant, cannot self-cleave; shares compounds with proCasp3 act; 210 tested, under 10 active;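 active means mean activation above a set limit taken from an earlier procaspase-7 screen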;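 further: 0% = DMSO wells and 100% = DMSO plus 5 µM procaspase-7 enzyme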
# proCasp3 confirm = activators of human procaspase-3 D3A mutant, confirmation, biochemical, absorbance, PC-3 D3A mutant, triplicate. shares compounds with proCasp3 act. recombinant PC-3 D3A, Ac-DEVD-pNA absorbance 405 nm; 100% is higher-enzyme control. activation, % at 8.5 µM. 10% of 210 active;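 active means mean activation above a set limit carried over from the earlier primary screen, cut at about 22% in these data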
# Active calls of the source: *; x = no result shown.
SMILES,PKA-R2B act,procasp7 counter,proCasp3 act,PKA-R1A activ,procasp7 triplic,proCasp3 confirm
Cc1cc(C)c(C#N)c(SCc2nc3ccccc3[nH]2)n1,5,2,156*,2,-2,5
Cc1ccc(/C=C/c2nc3sc(C(=O)O)c(C)c3c(=O)[nH]2)cc1[N+](=O)[O-],-16,-12,-25,-7,x,x
C=C(C)C(=O)Nc1cccnc1Oc1ccc(F)cc1,1,1,2,14,x,x
Cc1cc(C)c(S(=O)(=O)c2ccccc2)c(OC(=O)c2c(F)cccc2F)n1,6,7,-1,-1,x,x
CCn1c(SC(C)C(=O)NCC2CCCO2)nc2ccccc21 (stereo not given),-4,-3,39*,4,2,4
CCCCCn1c(-c2ccco2)nc2nc3ccccc3nc21,-5,7,5,6,x,x
CCCCN1CC(O)=C(c2nc3ccccc3[nH]2)C1=N,2,1,4,6,x,x
COc1ccc(N2CCN(C(=O)CC34CC5CC(CC(C5)C3)C4)CC2)c([N+](=O)[O-])c1,-5,-3,22*,-11,2,4
COc1ccccc1CNC(=O)c1cccc(S(=O)(=O)N(C)c2ccccc2)c1,-2,6,6,0,x,x
Cc1cc(C)c(C#N)c(SCc2nnc(-c3ccccc3)o2)n1,-18,23,125*,-12,-15,-18
COc1ccc(NC(=O)CSc2nc3ccccc3nc2N2CCCC2)cc1Cl,-7,-1,30*,-6,-3,-3
COC(=O)Cn1c(=NC(=O)c2cc(-c3cccs3)nc3ccccc23)sc2cc(S(N)(=O)=O)ccc21,-8,2,78*,-5,-20,-15
CCc1cc(C(=O)NNC(=S)NC(C)c2ccccc2)cs1 (stereo not given),4,-16,-15,-4,x,x
Cc1ccc(OCc2cc(C(=O)N(C)Cc3cnn(-c4ccccc4C)c3)no2)cn1,-4,6,23*,-5,1,7
COc1ccccc1C(=O)NNC(=S)NC(=O)c1cccs1,2,-11,-6,0,x,x
O=C(C1CC1)N(CCc1ccccc1)Cc1nc2ccccc2c(=O)[nH]1,-7,9,-1,-8,x,x
CCN(CC)c1ccc(/C=N/NC(=O)c2cccc(S(=O)(=O)Nc3ccccc3OC)c2)c(O)c1,-5,23,39*,1,15,20
Cc1ccc(OCC(=O)NC2CCS(=O)(=O)C2)c([N+](=O)[O-])n1 (stereo not given),1,-4,21*,1,4,5
CCOC(=O)N1CCN(c2cccc(C)c2C)CC1,7,-1,-1,-6,x,x
C[C@H](CO)N1C[C@H](C)[C@@H](CN(C)S(=O)(=O)c2cccs2)OCc2cn(nn2)CCCC1=O,4,x,x,-7,x,x
CCC(C)[C@H](NC(=O)Nc1ccc(S(N)(=O)=O)cc1)C(=O)OC (stereo not given in full),-16,14,4,-2,x,x
O=C(c1ccc(F)cc1)C1CCN(Cc2ccccc2F)CC1,-4,x,x,-11,x,x
CCOc1ccc(-n2c(SCC(=O)Nc3cc(C)on3)nc3c(c2=O)SCC3)cc1,-13,6,-3,-5,x,x
COc1ccc(-n2nnnc2SCC(=O)Nc2ccccc2N2CCOCC2)cc1,2,8,-1,0,x,x
CC1CC(C)(C)CC2(C1)NC(=O)N(CC(=O)Nc1ccc3[nH]c(=O)[nH]c3c1)C2=O (stereo not given),-3,0,37*,-2,2,4
SMILES,PKA-R2B act,procasp7 counter,proCasp3 act,PKA-R1A activ,procasp7 triplic,proCasp3 confirm
Cc1c(NC(=O)CSc2ccccc2C(=O)Nc2cccnc2)c(=O)n(-c2ccccc2)n1C,5,6,-4,8,x,x
C=CCSC1=N/C(=C\c2sccc2C)C(=O)S1,-3,4,59*,5,-18,-9
N#Cc1cc2c(nc1SCc1nc3ccccc3[nH]1)CCC2,x,-6,1,x,x,x
NC(=O)CSc1ccc(S(=O)(=O)N2CCCCC2)cn1,16,-12,-6,-7,x,x
C=CCn1c2ccccc2c(=O)c2cc(C#CC3(O)CCCCC3)ccc21,-3,-22,150*,5,-21,-14
Cc1ccc(NC(=O)CSc2nnc(-c3cccnc3)o2)c(C)c1,0,2,23*,-6,-17,-5
N#C/C(=C/c1ccc(N2CCCCCC2)o1)c1ccc(Cl)cc1,-18,-14,-6,-4,x,x
Cc1c(Cc2ccccc2)sc(/N=C/c2c(O)ccc3ccccc23)c1C(N)=O,-11,10,32*,-6,9,26*
CC1(C)Cc2c(c(N3CCCC3)nc3sc(C(=O)Nc4ccccc4)c(N)c23)CO1,-4,3,23*,4,39*,68*
Cn1c(=NC(=O)CS(=O)(=O)c2ccc(F)cc2)sc2ccccc21,-2,7,22*,1,1,3
CCSc1nnc(NC(=O)CSc2nc3c(c(=O)n2-c2ccccc2)SCC3)s1,10,9,2,13,x,x
O=C(CCNS(=O)(=O)c1cccc2nsnc12)N1CC(=O)N(CCc2ccccc2)C(=O)C1,14,11,24*,14,2,5
CCCc1ccc(OCc2ccc(C(=O)N3CCSCC3)o2)cc1,5,-1,22*,-5,5,4
CC(C)CN(C(=O)COC(=O)CSc1ccc([N+](=O)[O-])cc1)C1CCS(=O)(=O)C1 (stereo not given),-3,-15,-12,6,x,x
CCN1CCN(C(c2cc(OC)ccc2OC)c2nnnn2Cc2ccccc2)CC1 (stereo not given),2,3,2,-4,x,x
